Assay results reported in ChEMBL document CHEMBL3272055, “2,3-Disubstituted 1,8-naphthyridines as potential diuretic agents. 2. 5,7-Dimethyl derivatives” (J Med Chem, 1977).

What was measured:
Rattus norvegicus [1] = experiment: Toxicity in nonloaded rat assessed as kaluretic effect by measuring increase in K+ secretion at 15 mg/kg after 6 hrs relative to control; assay type: organism-based; set-up: dose 15 mg/kg; conditions: in vivo
Outline: (§1)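 Nonloaded rats dosed at 2 or 15 mg/kg. Urine was collected cumulatively over 6 h and urine volume, Na+ and K+ (mequiv) measured. Values are means of eight rats, reported as drug versus control, with the Na+/K+ ratio derived from these.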

Rattus norvegicus [2] = experiment: Natriuretic activity in nonloaded rat assessed as increase in Na+ secretion at 2 mg/kg after 6 hrs relative to control; assay type: functional; outline: as §1
Rattus norvegicus [3] = experiment: Diuretic activity in nonloaded rat assessed as urine volume at 2 mg/kg after 6 hrs relative to control; assay type: functional; outline: as §1
Rattus norvegicus [4] = experiment: Diuretic activity in saline-loaded Wistar albino rat assessed as increase of saline-load excretion at 2 mg/kg, ip measured for 6 hrs relative to triamterene; assay type: functional, Urine; conditions: route intraperitoneal
Outline: (§2)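 Saline-loaded rats given compound ip, screened at 15 mg/kg, with actives retested at 2 mg/kg. Diuresis was read as urine volume output over 6 h by a modified Lipschitz method and expressed as % of the saline load excreted, as an increase over controls. A response under 21.8% above control was counted insignificant. Activity was also expressed relative to triamterene.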

Rattus norvegicus [5] = experiment: Toxicity in nonloaded rat assessed as kaluretic effect by measuring increase in K+ secretion at 2 mg/kg after 6 hrs relative to control; assay type: organism-based; set-up: dose 2 mg/kg; conditions: in vivo; outline: as §1
Rattus norvegicus [6] = experiment: Ratio of natriuretic activity in nonloaded rat assessed as increase in Na+ secretion at 2 mg/kg to kaliuretic activity in nonloaded rat assessed as increase in K+ secretion at 2 mg/kg; outline: as §1
Rattus norvegicus [7] = experiment: Diuretic activity in saline-loaded Wistar albino rat assessed as increase of saline-load excretion at 15 mg/kg, ip measured for 6 hrs relative to control; assay type: functional, Urine; conditions: route intraperitoneal; outline: as §2
Rattus norvegicus [8] = experiment: Diuretic activity in nonloaded rat assessed as urine volume at 15 mg/kg after 6 hrs relative to control; assay type: functional; outline: as §1
Rattus norvegicus [9] = experiment: Ratio of natriuretic activity in nonloaded rat assessed as increase in Na+ secretion at 15 mg/kg to kaliuretic activity in nonloaded rat assessed as increase in K+ secretion at 15 mg/kg; outline: as §1
Rattus norvegicus [10] = experiment: Natriuretic activity in nonloaded rat assessed as increase in Na+ secretion at 15 mg/kg after 6 hrs relative to control; assay type: functional; outline: as §1
Rattus norvegicus [11] = experiment: Diuretic activity in saline-loaded Wistar albino rat assessed as increase of saline-load excretion at 15 mg/kg, ip measured for 6 hrs relative to triamterene; assay type: functional, Urine; conditions: route intraperitoneal; outline: as §2
Rattus norvegicus [12] = experiment: Diuretic activity in saline-loaded Wistar albino rat assessed as increase of saline-load excretion at 2 mg/kg, ip measured for 6 hrs relative to control; assay type: functional, Urine; conditions: route intraperitoneal; outline: as §2

Row | Compound | Activity (Rattus norvegicus [1]) | Activity (Rattus norvegicus [2]) | Activity (Rattus norvegicus [3]) | fold change (FC) (Rattus norvegicus [4]) | Activity (Rattus norvegicus [5]) | Ratio (Rattus norvegicus [6]) | Activity (Rattus norvegicus [7]) | Activity (Rattus norvegicus [8]) | Ratio (Rattus norvegicus [9]) | Activity (Rattus norvegicus [10]) | fold change (FC) (Rattus norvegicus [11]) | Activity (Rattus norvegicus [12])
1 | CCCCNC(=O)c1cc2c(C)cc(C)nc2nc1N | 0.25 milliequivalent | 0.471 milliequivalent | 3.7 mL | 1.25 | 0.217 milliequivalent | 2.17 | 152.7% | 4.1 mL | 1.71 | 0.427 milliequivalent | 2.64 | 43.2%
2 | CCNC(=O)c1cc2c(C)cc(C)nc2nc1N | 0.301 milliequivalent |  |  |  |  |  | 47.7% | 3.7 mL | 1.64 | 0.495 milliequivalent | 0.83 | <21.8%
3 | CCCNC(=O)c1cc2c(C)cc(C)nc2nc1N | 0.25 milliequivalent |  |  |  |  |  | 53.7% | 3.9 mL | 1.64 | 0.41 milliequivalent | 0.93 | <21.8%
4 | CCCCCNC(=O)c1cc2c(C)cc(C)nc2nc1N | 0.263 milliequivalent |  |  |  |  |  | 23.4% | 2.9 mL | 1.48 | 0.39 milliequivalent | 0.4 | <21.8%
5 | COC(=O)c1cc2c(C)cc(C)nc2nc1N | 0.21 milliequivalent |  |  |  |  |  | 47.3% | 1.6 mL | 1.05 | 0.221 milliequivalent | 0.82 | <21.8%
6 | Cl.NC(=O)c1cc2cccnc2nc1N.O | 0.161 milliequivalent |  |  | 3 |  |  | 67.5% | 5.3 mL | 4.75 | 0.765 milliequivalent | 1.41 | 62.9%
7 | Nc1nc(N)c2nc(-c3ccccc3)c(N)nc2n1 [TRIAMTERENE] | 0.136 milliequivalent |  |  |  |  |  | 57.8% | 4.9 mL | 5.84 | 0.804 milliequivalent |  | 34.5%
